The values that follow come from paper PMC9020136 (Science (New York, N.Y.), 2022).

In one experiment the test system is Bacilus subtilis. Briefly: MIC, broth-microdilution method. The experiment is classed as cell-based. (In general: Dilution methods test growth across graded concentrations, often in twofold steps.)
The test system of a further experiment is bacterial membranes. Briefly: Membrane permeabilization, influx of viability stain SYTOX Green. It is filed as cell-based, B. subtilis. To be noted: concentration twice the MIC value. In short, it runs like this:
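Live B. subtilis cells imaged over time by confocal microscopy after exposure to a lethal level of test compound. SYTOX Green was used as a viability stain, with its entry into cells read as membrane permeabilization.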

What is called MIC is the lowest concentration found to suppress growth. Substance (−)-Himastatin [(−)-himastatin (1)] showed an MIC in the experiment on Bacilus subtilis of 1 µg/mL. Besides, in the experiment on bacterial membranes, the “time to permeabilization of bacterial membranes” value was not above 30 min.
